Data published in ChEMBL document CHEMBL1156386, “New cytotoxic butanolides from Litsea acutivena” (2001).
≈ marks a conversion by molar mass, not a printed value.

What was measured:
Format in all cases: functional
[1] = tested on: A549; assay: Cytotoxicity against human A549 cells after 6 days by MTT assay; conditions: A549, 144 h, read-out: ED50 (the source's name)
How it was run: (§1)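 A549 grown in EMEM with Earle's salts, 0.1 mM nonessential amino acids and 10% heat-inactivated FCS; HT-29 in RPMI 1640 with 10% heat-inactivated FCS; 37 °C, 5% CO2. Seeded 1000 cells/well. Eight concentrations spanning a 128-fold range, triplicate. After 6 days, MTT (1 mg/mL) added for 5 h, formazan dissolved in DMSO, A540. ED50 = 50% absorbance reduction versus untreated cells.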

[2] = tested on: HT-29; assay: Cytotoxicity against human HT-29 cells after 6 days by MTT assay; conditions: HT-29, 144 h, read-out: ED50 (the source's name); how it was run: as §1
[3] = tested on: P388; assay: Cytotoxicity against mouse P388 cells after 3 days by MTT assay; conditions: P388, 72 h, read-out: ED50 (the source's name)
How it was run: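 P-388 cells in Fisher's medium with 10% heat-inactivated FCS at 37 °C, 5% CO2. Cultures set up at 1500 cells/well in 200 µL. Compounds added at eight concentrations in triplicate. After 3 days, cells counted by MTT: formazan dissolved in DMSO, absorbance at 540 nm. ED50 = concentration giving 50% absorbance reduction versus untreated cells.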

| SMILES | EC50 [1] [µg/mL] | EC50 [2] [µg/mL] | EC50 [3] [µg/mL] |
| --- | --- | --- | --- |
| C=C1OC(=O)/C(=C\CCCCCCCCCCC)[C@@H]1O [ISOLICOMOLIDE D] | 2.9 (≈ 10.3 µM) | 2.11 (≈ 7.52 µM) | 2.97 (≈ 10.6 µM) |
| CCCCCCCCC/C=C1\C(=O)O[C@@](C)(OC)[C@H]1O [LITSEAKOLIDE E] | 4.89 (≈ 17.2 µM) | 3.69 (≈ 13 µM) | 2.94 (≈ 10.3 µM) |
| CCCCCCCCC/C=C1/C(=O)O[C@@](C)(OC)[C@H]1O [LITSEAKOLIDE D] | 2.85 (≈ 10 µM) | 2 (≈ 7.03 µM) | 1.73 (≈ 6.08 µM) |
| CCCCCCCCC/C=C1/C(=O)O[C@@](C)(OC)[C@@H]1O [LITSEAKOLIDE F] | 2.01 (≈ 7.07 µM) | 4.39 (≈ 15.4 µM) | 2.04 (≈ 7.17 µM) |
| CCCCCCCCC/C=C1\C(=O)O[C@@](C)(OC)[C@@H]1O [LITSEAKOLIDE G] | 1.94 (≈ 6.82 µM) | 2.73 (≈ 9.6 µM) | 0.97 (≈ 3.41 µM) |
| C=Cc1cc(OC)c2oc(-c3ccc(O)c(OC)c3)cc2c1 [DEHYDROXYMETHYLAILANTHOIDOL] | > 50 | > 50 | > 50 |
| CO[C@H](C(=O)[C@@H](O)[C@@H](C)O)[C@@H]1Cc2cc3cc(O[C@H]4C[C@@H](O[C@@H]5C[C@@H](O)[C@H](O)[C@@H](C)O5)[C@H](O)[C@@H](C)O4)c(C)c(O)c3c(O)c2C(=O)[C@H]1O[C@H]1C[C@@H](O[C@@H]2C[C@@H](O)[C@@H](O[C@@H]3C[C@](C)(O)[C@H](O)[C@@H](C)O3)[C@@H](C)O2)[C@H](O)[C@@H](C)O1 [PLICAMYCIN] | 0.07 (≈ 0.0645 µM) | 0.08 (≈ 0.0737 µM) | 0.06 (≈ 0.0553 µM) |
